Reference: ChEMBL document CHEMBL1129365, “Rational design of novel immunosuppressive drugs: analogues of azathioprine lacking the 6-mercaptopurine substituent retain or have enhanced immunosuppressive effects” (1996)
One block for each compound: values may come before it.

Assays:
Format in all cases: functional
[1] = Inhibition of lymphocyte proliferation in vitro by 25 uM.; conditions: Homo sapiens
[2] = Percent inhibition against incorporation of [3H]-thymidine in Human mixed lymphocyte reaction at a concentration of 25 uM
[3] = Percent inhibition against incorporation of [3H]thymidine in Human mixed lymphocyte reaction at a concentration of 10 uM.
[4] = Effective dose against inhibitory potency in Human mixed lymphocyte reaction; conditions: read-out: ED50 (the source's name)
Outline: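 Human MLR: responder lymphocytes and mitomycin-C-treated stimulator lymphocytes, isolated on Ficoll-Metrizoate (10^5 each), cultured in triplicate in RPMI 1640 with 2 mM glutamine, 10 mM HEPES and 20% (final) pooled human AB serum plus drug. Incubation 5 days at 37 °C under 5% CO2/95% air. [3H]thymidine incorporation read; ED50 taken from a graph of ≥4 points, each the mean of 3–10 experiments.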

[5] = Inhibition of human mixed leukocyte proliferation in vitro; Not determined.; conditions: read-out: ED50 (the source's name)
[6] = Percent inhibition against incorporation of [3H]thymidine in Human mixed lymphocyte reaction at a concentration of 50 uM.

Structure (SMILES): Cn1cnc([N+](=O)[O-])c1Sc1nc2cc([N+](=O)[O-])ccc2[nH]1
inhibition at 25 µM [1]: 2%

Structure (SMILES): Cc1ccc2[nH]c(Sc3c([N+](=O)[O-])ncn3C)nc2c1
inhibition at 25 µM [1]: 86%

Structure (SMILES): COc1cc2nc(Sc3c([N+](=O)[O-])ncn3C)[nH]c2cc1OC
inhibition at 25 µM [1]: 94%

Structure (SMILES): Cn1cnc([N+](=O)[O-])c1Sc1ccccn1
inhibition at 25 µM [2]: 76%

Structure (SMILES): Cn1cnc([N+](=O)[O-])c1SC1=NCCS1
inhibition at 25 µM [1]: 100%

Structure (SMILES): Cn1cnc([N+](=O)[O-])c1Sc1nc2ccccc2[nH]1
inhibition at 25 µM [1]: 90%

Structure (SMILES): COc1ccc(OC)c2[nH]c(Sc3c([N+](=O)[O-])ncn3C)nc12
inhibition at 25 µM [1]: 41%

Structure (SMILES): Cc1cc(C)nc(Sc2c([N+](=O)[O-])ncn2C)n1
inhibition at 25 µM [1]: 47%

Structure (SMILES): Cn1cnc([N+](=O)[O-])c1Sc1nc2ccccc2o1
inhibition at 25 µM [2]: 87%

Structure (SMILES): Cn1cnc([N+](=O)[O-])c1Sc1ccccc1C(=O)O
inhibition at 25 µM [2]: 34%

EC50 [4]: 2.9 µM
Structure (SMILES): CCn1c(C)nc([N+](=O)[O-])c1Sc1nccn1C
inhibition at 25 µM [1]: 100% | inhibition at 10 µM [3]: 98%

EC50 [4]: 3.15 µM
Structure (SMILES): Cn1ccnc1Sc1c([N+](=O)[O-])ncn1C
inhibition at 25 µM [1]: 100% | inhibition at 10 µM [3]: 82%

EC50 [4]: 2.5 µM
Structure (SMILES): CCn1c(C)nc([N+](=O)[O-])c1Sc1nncn1C
inhibition at 25 µM [1]: 100% | inhibition at 10 µM [3]: 98%

EC50 [4]: 14 µM
Structure (SMILES): Cn1cnc([N+](=O)[O-])c1Sc1nc[nH]n1
inhibition at 25 µM [1]: 58%

EC50 [4]: 2.8 µM
Structure (SMILES): Cn1cnc([N+](=O)[O-])c1Sc1ncc[nH]1
inhibition at 25 µM [1]: 100% | inhibition at 10 µM [3]: 89%

EC50 [4]: 2.7 µM
Structure (SMILES): Cn1cnnc1Sc1c([N+](=O)[O-])ncn1C
inhibition at 25 µM [1]: 100% | inhibition at 10 µM [3]: 98%

Structure (SMILES): Cn1cnc([N+](=O)[O-])c1Sc1nccc(O)n1
inhibition at 25 µM [1]: 29%

Structure (SMILES): Cn1cnc([N+](=O)[O-])c1Sc1ncccn1
inhibition at 25 µM [1]: 47%

Structure (SMILES): Cn1cnc([N+](=O)[O-])c1Sc1[nH]cnc2nc(O)nc1-2
EC50 [5]: 24 µM | inhibition at 25 µM [2]: 50%

Structure (SMILES): Cn1cnc([N+](=O)[O-])c1Sc1nc2ccccc2s1
inhibition at 25 µM [2]: 27%

Structure (SMILES): Cc1cc(C)cc(Sc2c([N+](=O)[O-])ncn2C)c1
inhibition at 25 µM [2]: 47%

Structure (SMILES): CCOC(=O)CSc1c([N+](=O)[O-])ncn1C
inhibition at 25 µM [2]: 65%

Structure (SMILES): Cn1cnc([N+](=O)[O-])c1Sc1ccccc1N
inhibition at 25 µM [1]: 21%

Structure (SMILES): Cn1cnc([N+](=O)[O-])c1Sc1nc2cc(Cl)c(F)cc2[nH]1
inhibition at 50 µM [6]: 59%

EC50 [4]: 7.9 µM
Structure (SMILES): Cn1cnc([N+](=O)[O-])c1Sc1ncnc2[nH]cnc12 [AZATHIOPRINE]
inhibition at 25 µM [2]: 79%
